Most compounds without a hit are left out; they make up all but 2.3% or so of the library.
SR-BI DiI inh: mouse SR-BI HDL lipid transfer inhibition; Q61009; ldlA[mSR-BI] CHO cells, DiI-HDL uptake fluorescence, 3 h; inhibition, % at 12.5 µM; 0.96% of 320,000 active;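 active = mean replicate inhibition of at least 70% and a set share of replicates each scoring 70 or more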;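 note: 0% = median of neutral control wells and 100% = median of positive control wells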
CAL PDZ FP-1: human CAL PDZ-peptide interaction inhibition. inhibition, % at 20 µM. 0.02% of 330,000 active. purified CAL PDZ, TMR-peptide fluorescence polarization, 1 h;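 active = highest replicate inhibition of at least 40%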;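 note: plate controls were DMSO neutral control wells for no effect and unlabeled competitor peptide control wells for full effect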
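material = purified tagged CAL PDZ domain construct (CerCALP) | buffer or medium = sodium phosphate/NaCl buffer pH 7.4 with TCEP, IgG, Thesit | reagent = TMR-labelled reporter peptide T*-PRC34 bound in PDZ groove | incubation = 1 h room-temperature incubation prior to read | measured by = fluorescence polarization (mP) | evaluation = percent inhibition from loss of millipolarization | control set = unlabelled peptide and DMSO controls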
ATG4B inhibitor: inhibitors of human ATG4B cysteine protease | Q9Y4P1 | ATG4B cleavage of LC3-PLA2, NBD-HPC fluorescence, 1 h | inhibition, % at 8.33 µM | 0.51% of 340,000 active; in the data active = inhibition above about 40%
Target sequence (Q9Y4P1 whole entry, looked up): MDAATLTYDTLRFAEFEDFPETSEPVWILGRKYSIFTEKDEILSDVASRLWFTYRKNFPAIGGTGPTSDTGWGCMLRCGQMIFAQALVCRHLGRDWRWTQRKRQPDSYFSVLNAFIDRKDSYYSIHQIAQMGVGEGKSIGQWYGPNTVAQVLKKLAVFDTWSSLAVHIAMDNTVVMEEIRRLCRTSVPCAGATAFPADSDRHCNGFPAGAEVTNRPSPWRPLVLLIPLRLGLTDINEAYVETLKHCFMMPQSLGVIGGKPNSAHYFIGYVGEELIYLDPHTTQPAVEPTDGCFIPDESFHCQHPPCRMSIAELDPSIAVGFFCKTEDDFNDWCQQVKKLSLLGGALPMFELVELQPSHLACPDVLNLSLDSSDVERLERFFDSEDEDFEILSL
SR-BI DiI-HDL act: activators of SR-BI mediated HDL lipid uptake; CHO ldlA[mSR-BI] cells, DiI-HDL uptake fluorescence, 3 h; 100 = double the neutral-control signal; activation, % at 12.5 µM; 0.096% of 320,000 active;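 active = mean replicate activation of at least 60% and every replicate at or above 60%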;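 note: 0% = median plate neutral-control signal and 100% = twice that signal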
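Assay system: LDL receptor-deficient CHO ldlA cells overexpressing murine SR-BI / Medium: BSA-supplemented, HEPES-buffered Ham's F12, pH 7.4 / Probe or stimulus: DiI-labelled HDL at 10 µg/mL final / Timing: compound with DiI-HDL co-incubation, 3 h at 37 °C / Technique: bottom-read cell fluorescence after medium removal, ex 550/em 595 nm / Measure: HDL uptake via cellular fluorescence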
CAL PDZ FP-2: blocks peptide binding to the human CAL PDZ domain; purified CAL PDZ, TMR-peptide fluorescence polarization, 1 h; 0.92% of 300,000 active; Q9HD26; inhibition, % at 24.9 µM; AID 602252;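 active = mean inhibition of at least 30% with at least half of replicates also reaching 30%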;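 note: 0% = DMSO neutral control and 100% = excess unlabeled competitor peptide PRC23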
* hit, by the source's call; i = inactive; nt = no result shown; + = active, no number.

SMILES	SR-BI DiI inh	CAL PDZ FP-1	ATG4B inhibitor	SR-BI DiI-HDL act	CAL PDZ FP-2
CCCCc1ccc(S(=O)(=O)NCCCN2CCCC2=O)cc1	13	-1	-3	-13	-5
CC(C)c1ccc(/C=C2\NC(=S)N(Cc3cccnc3)C2=O)cc1	7	0	-7	-7	2
Cc1nc(Nc2ccc(Cl)cc2Cl)sc1C(=O)Nc1ccccc1	41	-2	-7	-41	nt
CCOc1ccc(OCC)c(NC(=O)C2CCCN(S(=O)(=O)c3c(C)noc3C)C2)c1 (configuration not stated)	-11	-5	-15	11	33*
COc1ccc(NS(=O)(=O)c2cc(NC(=O)Cc3n[nH]c(=O)c4ccccc34)ccc2OC)cc1	18	-3	-23	-18	51*
COC(=O)C1CC2=C(CCC2=O)N(c2ccccc2)C1=O (configuration not stated)	-3	1	-4	3	2
COc1ccc(Cc2nnc(NC(=O)CS(=O)(=O)c3ccc(C)cc3)s2)cc1OC	-3	-1	3	3	2
COc1ccc(OC)c(CN2CCN(C(=O)c3cccc(S(=O)(=O)Nc4ccc(C)cc4)c3)CC2)c1	40	-4	-10	-40	-2
CC(=O)c1ccc(S(=O)(=O)Nc2ccc(C(=O)N3CCC3)cc2)cc1	-21	0	5	21	-6
C(#Cc1ccccc1)C[N+]1(CC#Cc2ccccc2)CCCC1	-16	-4	-4	16	-1
Fc1cccc(-c2cc3nc4c(c(N5CCOCC5)n3n2)CCCC4)c1	72*	-1	9	-72	-2
O=C(CC1(CC2=NS(=O)(=O)c3ccccc3N2)CCCC1)NCCc1ccccc1	3	-2	-5	-3	nt
CCOC(=O)c1c(C)n(CCO)c2ccc(O)cc12	-27	-1	0	27	nt
O=C1NC[C@H](Cc2ccccc2)N(C[C@H]2CCCN2C[C@H](Cc2ccc(O)cc2)N2C[C@H](Cc3ccc(O)cc3)N(CC3CCCCCC3)C(=O)C2=O)C1=O	-10	-1	nt	10	1
Cc1ccc2oc(=O)n(CC(=O)OCCC(C)C)c2c1	-6	-1	5	6	-6
COc1cccc(/C=N/Nc2nc(Nc3ccc([N+](=O)[O-])cc3)nc(N3CCCC3)n2)c1O	87*	-2	4	-87	-2
Cc1cc(=O)c(C(=O)Nc2cccc(C(=O)NC3CC3)c2)nn1-c1ccccc1Cl	17	-1	-5	-17	-1
c1ccc(-c2ccccc2OCCOCCN2CCc3ccccc3C2)cc1	-12	0	-1	12	75*
CCOc1cc(/C=C2\CCn3c2nc2cc(Cl)ccc2c3=O)ccc1O	nt	-2	-5	nt	-8
Cc1ccc(C)c(N2CCN(C(=O)Cc3c(C(=O)O)[nH]c4ccc(Cl)cc34)CC2)c1	nt	0	28	nt	-1
COc1cc(OCC(=O)NC(C)C)cc2c1C(=O)O[C@@H](C)CCCC(=O)CCCCC2	-23	nt	-9	23	46*
Cc1cc(C)cc(-n2cc(C(=O)O)c(=O)cc2C)c1	-13	-2	-3	13	0
Cc1ccc(C)c(N2CCN(S(=O)(=O)c3ccc(-c4ccc(=O)[nH]n4)o3)CC2)c1	12	-1	3	-12	44*
CC1CCN(C(=O)c2ccccc2SCC(=O)NCC2CCCCC2)CC1	i	-1	2	588*	nt
COc1ccc(C(=O)NNC(=O)c2ccc3ccccc3c2O)cc1	75*	-1	-7	-75	-1
SMILES	SR-BI DiI inh	CAL PDZ FP-1	ATG4B inhibitor	SR-BI DiI-HDL act	CAL PDZ FP-2
Cc1ccc(C(=O)Nc2nc3ccc(S(C)(=O)=O)cc3s2)s1	24	-2	1	-24	nt
CC(=O)NC(CC(=O)OCC(=O)N1CCN(S(=O)(=O)c2ccc(C)cc2C)CC1)c1ccccc1 (configuration not stated)	11	1	-3	-11	1
c1ccc(-c2cn(-c3ccccc3)c3ncnc(N4CCCCC4)c23)cc1	17	0	-14	-17	-6
Cc1nc(NC(=O)/C=C/c2ccco2)sc1C	8	0	-1	-8	-4
CCOC(=O)c1c(C)[nH]c(C(=O)OC(C)C(=O)NC2CCCCC2C)c1C (configuration not stated)	13	0	-6	-13	-6
O=C1C=CC(=O)N1c1cccc(-c2ccccc2)c1	-6	2	-11	6	-3
Cc1ccc(NC(=O)CN2C(=O)N/C(=C/c3ccc(N4CCOCC4)cc3)C2=O)cc1	5	0	-4	-5	-3
Oc1c(Cl)cc(Cl)cc1/C=N/NC(=S)NC1CC2C=CC1C2 (configuration not stated)	98*	1	15	-98	2
Cc1nnsc1C(=O)N/N=C/c1ccccc1	9	-3	-12	-9	-1
COc1cc(-c2cc(C(=O)Nc3nc4ccccc4s3)c3ccccc3n2)cc(OC)c1OC	43	-2	-27	-43	87*
COc1ccc([N+](=O)[O-])cc1NC(=O)C(C)N(C)Cc1ccc(Br)cc1 (configuration not stated)	75*	-2	-3	-75	-2
COc1ccc(Nc2nnc(-c3ccc(N4CCOCC4)c([N+](=O)[O-])c3)c3ccccc23)cc1	79*	-2	-4	-79	nt
CCC(CC)NC(=O)COC(=O)c1ccc(OCC(=O)Nc2ccccc2OC)c(OC)c1	-10	1	-11	10	44*
Cc1nc(N2CCOCC2)nc(N2CCN(c3ccccc3)CC2)c1[N+](=O)[O-]	78*	-2	-4	-78	nt
Cc1cccc(C(=O)Nc2scc(-c3ccc(Br)cc3)c2C(=O)O)c1	-19	-2	37	19	nt
CCOc1cc(C(=O)OCc2cc(=O)n3c(C)csc3n2)ccc1OC	78*	0	-2	-78	3
OC1(C#CCCN2CCCCC2)c2ccccc2-c2ccccc21	-5	12	-3	5	50*
Cc1nnsc1C(=O)N/N=C/c1ccc2ccccc2c1O	126*	-3	-16	-126	-1
COC(=O)[C@]1(C)N[C@H](CN(C)C(=O)c2ccc(F)cc2)[C@@H]2C(=O)N(Cc3ccccc3)C(=O)[C@@H]21	nt	1	1	nt	-5
CC(=O)c1sc(NC(=O)CCCc2nc3ccccc3c(=O)[nH]2)nc1-c1ccccc1	-8	-1	-11	8	52*
CC1Cc2ccccc2N1C(=O)CN(C)CC(=O)Nc1cccc(F)c1 (configuration not stated)	9	0	2	-9	12
Cc1ccccc1NC(=S)N1CCCN(Cc2ccc(F)cc2)C1	-39	0	-6	39	-1
